Results taken from ChEMBL document CHEMBL1134387, “Synthesis and biodistribution of a new oxo-technetium-99m bis(aminothiol) complex as a potential melanoma tracer” (J Med Chem, 2001).

Legend:
Assay type in all cases: ADME, organism-based
Mus musculus [1] = test: Tumor to lung radioactivity ratio was determined in mice at 6 hr after (iv) administration in presence of [125I]-BZA; conditions: in vivo
Mus musculus [2] = test: Tumor to liver radioactivity ratio was determined in mice at 6 hr after (iv) administration in presence of [125I]-BZA; conditions: in vivo
Mus musculus [3] = test: Biodistribution in tumor was determined at 24 hr in mice bearing C57B16 murine melanoma after (i.v.) administration; conditions: in vivo, iv
In short: (§1)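 C57 mice carrying B16 melanotic melanoma, implanted s.c. as 5×10^5 viable cells. Tumours were palpable after 10 days. Mice received 0.74 MBq of the 99mTc-labeled complex by tail-vein injection. Groups of n = 3 were killed by exsanguination at each time point. Weighed tissue aliquots were gamma-counted immediately and expressed as decay-corrected %ID/g, mean ± sem.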

Mus musculus [4] = test: Tumor to blood radioactivity ratio was determined in mice at 3h after (iv) administration in presence of [125I]-BZA; conditions: tumour
Mus musculus [5] = test: Tumor to lung radioactivity ratio was determined in mice at 1 hr after (iv) administration in presence of [125I]-BZA; conditions: in vivo
Mus musculus [6] = test: Tumor to lung radioactivity ratio was determined in mice at 3h after (iv) administration in presence of [125I]-BZA; conditions: in vivo
Mus musculus [7] = test: Tumor to liver radioactivity ratio was determined in mice at 24 hr after (iv) administration in presence of [125I]-BZA; conditions: in vivo
Mus musculus [8] = test: Biodistribution in tumor was determined at 3h in mice bearing C57B16 murine melanoma after (i.v.) administration; conditions: in vivo, iv; in short: as §1
Mus musculus [9] = test: Tumor to liver radioactivity ratio was determined in mice at 1 hr after (iv) administration in presence of [125I]-BZA; conditions: in vivo
Mus musculus [10] = test: Tumor to blood radioactivity ratio was determined in mice at 6 hr after (iv) administration in presence of [125I]-BZA; conditions: tumour
Mus musculus [11] = test: Tumor to liver radioactivity ratio was determined in mice at 3h after (iv) administration in presence of [125I]-BZA; conditions: in vivo
Mus musculus [12] = test: Biodistribution in tumor was determined at 1 hr in mice bearing C57B16 murine melanoma after (i.v.) administration; conditions: in vivo, iv; in short: as §1
Mus musculus [13] = test: Tumor to lung radioactivity ratio was determined in mice at 24 hr after (iv) administration in presence of [125I]-BZA; conditions: in vivo
Mus musculus [14] = test: Biodistribution in tumor was determined at 6 hr in mice bearing C57B16 murine melanoma after (i.v.) administration; conditions: in vivo, iv; in short: as §1
Mus musculus [15] = test: Tumor to blood radioactivity ratio was determined in mice at 1 hr after (iv) administration in presence of [125I]-BZA; conditions: tumour
Mus musculus [16] = test: Tumor to blood radioactivity ratio was determined in mice at 24 hr after (iv) administration in presence of [125I]-BZA; conditions: tumour

Ratio (Mus musculus [1]): 2.13 | Ratio (Mus musculus [2]): 3.83 | ID/g (Mus musculus [3]): 0.79% | Ratio (Mus musculus [4]): 7.79 | Ratio (Mus musculus [5]): 0.62 | Ratio (Mus musculus [6]): 0.69 | Ratio (Mus musculus [7]): 4.94 | ID/g (Mus musculus [8]): 3.85% | Ratio (Mus musculus [9]): 1.12 | Ratio (Mus musculus [10]): 17.58 | Ratio (Mus musculus [11]): 1.1 | ID/g (Mus musculus [12]): 6.75% | Ratio (Mus musculus [13]): 15.82 | ID/g (Mus musculus [14]): 3.53% | Ratio (Mus musculus [15]): 6.55 | Ratio (Mus musculus [16]): 37.33
SMILES: CCN(CC)CCNC(=O)c1ccc([125I])cc1
